ChEMBL document CHEMBL1150666, “Antioxidant and free-radical scavenging activity of constituents of the leaves of Tachigalia paniculata” (J Nat Prod, 2002)
pIC50: −log10 of the molar value.

Key:
[1] = ABTS radical scavenging activity assessed as Trolox equivalent antioxidant capacity at 1 mM by spectrophotometry; assay type: physicochemical; conditions: 1000 µM
Summary of the method: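 ABTS radical cation made from 7 mM ABTS with 2.45 mM potassium persulfate, kept dark at room temperature 12 h. Diluted in PBS pH 7.4 to A734 0.70 and equilibrated at 30 °C. Methanol sample solutions (0.3–2 mM) were added to diluted ABTS. Percent inhibition at 734 nm versus methanol blank, plotted against concentration relative to Trolox; three determinations.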

[2] = target: Xanthine dehydrogenase/oxidase (Homo sapiens, UniProt P47989); experiment: Inhibition of xanthine oxidase-mediated formation of uric acid by spectrophotometry
Summary of the method: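 Xanthine 100 μM in 0.1 M phosphate buffer pH 7.8 with 0.04 units/mL XOD, incubated 10 min at room temperature. Compounds added at several concentrations before enzyme; IC50 from regression lines.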

Sequence of Xanthine dehydrogenase/oxidase (P47989 whole entry): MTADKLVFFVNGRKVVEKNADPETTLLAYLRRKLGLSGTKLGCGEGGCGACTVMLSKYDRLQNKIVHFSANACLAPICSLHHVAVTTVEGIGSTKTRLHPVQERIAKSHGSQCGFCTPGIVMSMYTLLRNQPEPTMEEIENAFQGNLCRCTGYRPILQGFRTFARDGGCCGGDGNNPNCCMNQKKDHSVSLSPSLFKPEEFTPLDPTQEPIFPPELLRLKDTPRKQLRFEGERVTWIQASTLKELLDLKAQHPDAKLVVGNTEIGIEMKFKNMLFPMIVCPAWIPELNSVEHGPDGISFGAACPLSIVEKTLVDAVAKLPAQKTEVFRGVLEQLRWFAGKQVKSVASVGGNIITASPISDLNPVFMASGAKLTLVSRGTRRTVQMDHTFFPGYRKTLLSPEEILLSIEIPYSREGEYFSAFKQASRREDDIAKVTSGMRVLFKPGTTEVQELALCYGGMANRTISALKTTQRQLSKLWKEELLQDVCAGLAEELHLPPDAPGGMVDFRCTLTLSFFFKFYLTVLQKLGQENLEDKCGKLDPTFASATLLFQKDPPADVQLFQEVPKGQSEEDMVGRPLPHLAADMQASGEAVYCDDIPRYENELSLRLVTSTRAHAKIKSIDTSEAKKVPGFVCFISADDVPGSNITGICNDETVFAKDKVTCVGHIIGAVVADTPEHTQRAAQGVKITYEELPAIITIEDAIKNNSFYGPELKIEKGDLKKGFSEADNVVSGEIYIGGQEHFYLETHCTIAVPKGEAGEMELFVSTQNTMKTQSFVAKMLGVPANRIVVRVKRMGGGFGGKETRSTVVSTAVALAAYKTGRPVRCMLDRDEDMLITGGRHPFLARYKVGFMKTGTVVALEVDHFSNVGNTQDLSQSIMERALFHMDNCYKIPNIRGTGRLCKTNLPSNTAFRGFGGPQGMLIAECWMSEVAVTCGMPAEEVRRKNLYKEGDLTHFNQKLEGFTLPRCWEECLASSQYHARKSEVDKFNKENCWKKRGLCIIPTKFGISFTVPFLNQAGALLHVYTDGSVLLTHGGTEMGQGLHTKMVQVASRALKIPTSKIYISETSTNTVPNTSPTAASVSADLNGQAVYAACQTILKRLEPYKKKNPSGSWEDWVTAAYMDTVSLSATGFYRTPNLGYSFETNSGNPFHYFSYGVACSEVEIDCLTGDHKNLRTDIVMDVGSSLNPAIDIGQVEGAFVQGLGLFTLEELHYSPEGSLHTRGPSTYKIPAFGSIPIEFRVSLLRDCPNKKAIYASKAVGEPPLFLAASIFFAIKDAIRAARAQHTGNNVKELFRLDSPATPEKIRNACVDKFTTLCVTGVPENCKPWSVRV

Row | Structure (SMILES) | Activity [1] [mM] | pIC50 [2]
1 | O=c1c(O)c(-c2ccc(O)c(O)c2)oc2cc(O)cc(O)c12 [QUERCETIN] | 2.6 | 
2 | COC(=O)c1ccc(O)c(O)c1 [METHYL PROTOCATECHUATE] | 0.855 | 4.53
3 | COC(=O)c1ccc(O)cc1 [METHYLPARABEN] | 0.147 | < 4.30
4 | C[C@@H]1O[C@@H](Oc2c(-c3ccc(O)c(O)c3)oc3cc(O)cc(O)c3c2=O)[C@H](O)[C@H](O)[C@H]1O [QUERCITRIN] | 0.854 | 4.83
5 | COc1ccc(C=O)cc1O [ISOVANILLIN] | 0.144 | < 4.30
6 | O=C/C=C/c1ccc(O)c(O)c1 [CAFFEOYL ALDEHYDE] | 0.713 | 4.50
7 | O=c1c(O)c(-c2cc(O)c(O)c(O)c2)oc2cc(O[C@@H]3O[C@H](CO[C@@H]4O[C@H](CO)[C@@H](O)[C@H](O)[C@H]4O)[C@@H](O)[C@H](O)[C@H]3O)cc(O)c12 | 1.62 | 5.19
8 | COC(=O)c1cc(O)c(O)c(O)c1 [GALLIC ACID METHYL ESTER] | 1.154 | 4.81
9 | C[C@@H]1O[C@@H](OC[C@H]2O[C@@H](Oc3cc(O)c4c(=O)c(O)c(-c5cc(O)c(O)c(O)c5)oc4c3)[C@H](O)[C@@H](O)[C@@H]2O)[C@H](O)[C@H](O)[C@H]1O | 1.42 | 5.21
10 | O=c1c(O[C@@H]2O[C@H](CO)C(O)[C@H](O)[C@H]2O)c(-c2ccc(O)c(O)c2)oc2cc(O)cc(O)c12 (single isomer, unassigned) [ISOQUERCETIN] | 1.1 | 4.58
11 | O=c1c(O[C@@H]2O[C@H](CO)[C@@H](O)[C@H](O)[C@H]2O)c(-c2ccc(O)c(O)c2)oc2cc(O)cc(O)c12 [ISOQUERCETIN] | 0.757 | < 4.30
